Reference: ChEMBL document CHEMBL1143777, “Synthesis of some bioactive 2-bromo-5-methoxy-N'-[4-(aryl)-1,3-thiazol-2-yl]benzohydrazide derivatives” (2007)
In brackets after ≈: the same amount, converted by molar mass.

How the values were obtained:
Staphylococcus aureus = test: Antibacterial activity against Staphylococcus aureus by disc diffusion method; format: functional
Aspergillus fumigatus = test: Antifungal activity against Aspergillus fumigatus by serial plate dilution method; format: functional
Trichophyton benhamiae = test: Antifungal activity against Trichophyton mentagrophytes by serial plate dilution method; format: functional, Arthroderma benhamiae
Mus musculus [1] = test: Analgesic activity against acetic acid-induced writhing in Swiss Albino mouse assessed as protection at 50 mg/kg, po; format: functional
Summary of the method: (§1)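 Mice were dosed with the test agent or diclofenac sodium (2.5 mg/kg). One hour later, writhing was induced by ip injection of 0.6% acetic acid in distilled water at 10 ml/kg. Writhes were counted for 15 min right after the acetic acid injection, and percentage protection was calculated.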

Talaromyces marneffei = test: Antifungal activity against Penicillium marneffei by serial plate dilution method; format: functional
Aspergillus flavus = test: Antifungal activity against Aspergillus flavus by serial plate dilution method; format: functional
Pseudomonas aeruginosa = test: Antibacterial activity against Pseudomonas aeruginosa by disc diffusion method; format: functional
SF-268 = test: Antiproliferative activity against SF268 cells assessed as growth at 100 uM after 48 hrs; format: functional; settings: Homo sapiens, SF-268, 48 h; read-out: Activity
Summary of the method: (§2)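 This was the NCI primary three-cell-line, one-dose screen (lung NCI-H, breast MCF-7, CNS SF-268). Cells were inoculated on preincubated microtiter plates, and the agent was added at a single concentration. Cultures were incubated for 48 h. The endpoint was determined with sulphorhodamine B protein staining, with negative growth values indicating cell kill.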

SR = test: Antiproliferative activity against SR cells after 48 hrs; format: functional; settings: Homo sapiens
Summary of the method: (§3)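 This was the NCI 60-cell-line panel (lung, colon, melanoma, renal, ovarian, CNS, leukemia), with compounds tested over a five-dose range.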

Klebsiella pneumoniae = test: Antibacterial activity against Klebsiella pneumoniae by disc diffusion method; format: functional
MOLT-4 = test: Antiproliferative activity against MOLT4 cells after 48 hrs; format: functional; settings: Homo sapiens, MOLT-4, 48 h; summary of the method: as §3
[2] = Antiproliferative activity against NCI-H cells assessed as growth at 100 uM after 48 hrs; format: functional; settings: Homo sapiens, read-out: Activity; summary of the method: as §2
MCF7 = test: Antiproliferative activity against MCF7 cells assessed as growth at 100 uM after 48 hrs; format: functional; settings: Homo sapiens, MCF7, 48 h; read-out: Activity; summary of the method: as §2
RPMI-8226 = test: Antiproliferative activity against RPMI8226 cells after 48 hrs; format: functional; settings: Homo sapiens, RPMI-8226, 48 h; summary of the method: as §3
Escherichia coli = test: Antibacterial activity against Escherichia coli by disc diffusion method; format: functional
Mus musculus [3] = test: Analgesic activity against acetic acid-induced writhing in Swiss Albino mouse assessed as protection at 2.5 mg/kg, po; format: functional; summary of the method: as §1
[4] = read-out: LC50 (the source's name)

MIC (Staphylococcus aureus) [µg/mL]	MIC (Aspergillus fumigatus) [µg/mL]	MIC (Trichophyton benhamiae) [µg/mL]	MIC (Talaromyces marneffei) [µg/mL]	MIC (Aspergillus flavus) [µg/mL]	MIC (Pseudomonas aeruginosa) [µg/mL]	MIC (Klebsiella pneumoniae) [µg/mL]	SMILES	Activity (Mus musculus [1]) [%]	growth at 100 µM (SF-268) [%]	growth at 100 µM [2] [%]	growth at 100 µM (MCF7) [%]	other results
50 (≈ 90.7 µM)	10 (≈ 18.1 µM)	12.5 (≈ 22.7 µM)	12.5 (≈ 22.7 µM)				COc1ccc(Br)c(C(=O)NNc2nc(-c3cc4cc(Br)ccc4oc3=O)cs2)c1	50				
		50 (≈ 114 µM)		50 (≈ 114 µM)	50 (≈ 114 µM)		COc1ccc(Br)c(C(=O)NNc2nc(-c3ccc(Cl)cc3)cs2)c1	43.75				
	50 (≈ 115 µM)				50 (≈ 115 µM)		COc1ccc(-c2csc(NNC(=O)c3cc(OC)ccc3Br)n2)cc1	25				
50 (≈ 115 µM)	50 (≈ 115 µM)			12.5 (≈ 28.7 µM)	6.25 (≈ 14.3 µM)	12.5 (≈ 28.7 µM)	COc1ccc(Br)c(C(=O)NNc2nc(-c3ccc(O)c(O)c3)cs2)c1	12.5	111	101	86	MIC (Escherichia coli): 50 µg/mL (≈ 115 µM)
	12.5 (≈ 28.4 µM)	12.5 (≈ 28.4 µM)	12.5 (≈ 28.4 µM)	50 (≈ 114 µM)		50 (≈ 114 µM)	COc1ccc(Br)c(C(=O)NNc2nc(-c3ccnc(Cl)c3)cs2)c1	37.5	111	95	87	
50 (≈ 106 µM)			12.5 (≈ 26.5 µM)				COc1ccc(Br)c(C(=O)NNc2nc(-c3cc4ccccc4oc3=O)cs2)c1	37.5				MIC (Escherichia coli): 50 µg/mL (≈ 106 µM)
							COc1ccc(Br)c(C(=O)NNc2nc(-c3ccccc3)cs2)c1	12.5				
							O=C([O-])Cc1ccccc1Nc1c(Cl)cccc1Cl.[Na+] [DICLOFENAC SODIUM]					Activity (Mus musculus [3]): 62.5%
	< 16	< 16	< 16	< 16			CCC(C)n1ncn(-c2ccc(N3CCN(c4ccc(OC[C@H]5CO[C@](Cn6cncn6)(c6ccc(Cl)cc6Cl)O5)cc4)CC3)cc2)c1=O (stereo not given in full) [ITRACONAZOLE]					

SMILES	MIC (Staphylococcus aureus) [µg/mL]	MIC (Aspergillus fumigatus) [µg/mL]	MIC (Trichophyton benhamiae) [µg/mL]	MIC (Talaromyces marneffei) [µg/mL]	MIC (Aspergillus flavus) [µg/mL]	MIC (Pseudomonas aeruginosa) [µg/mL]	MIC (Klebsiella pneumoniae) [µg/mL]	Activity (Mus musculus [1]) [%]	growth at 100 µM (SF-268) [%]	growth at 100 µM [2] [%]	growth at 100 µM (MCF7) [%]	other results
COc1ccc(Br)c(C(=O)NNc2nc(-c3ccc(O)c(C(N)=O)c3)cs2)c1	12.5 (≈ 27 µM)	12.5 (≈ 27 µM)	12.5 (≈ 27 µM)	12.5 (≈ 27 µM)	60 (≈ 130 µM)		12.5 (≈ 27 µM)	56.25	55	17	19	GI50 (SR): 29.8 µM; TGI (SR): ≥ 100 µM; CC50 (SR; [4]): ≥ 100 µM; GI50 (MOLT-4): 22.6 µM; TGI (MOLT-4): 57 µM; CC50 (MOLT-4; [4]): ≥ 100 µM; GI50 (RPMI-8226): 27.9 µM; TGI (RPMI-8226): 92.5 µM; CC50 (RPMI-8226; [4]): ≥ 100 µM
